ChEMBL document CHEMBL2424551, “Synthesis, in vitro evaluation and molecular modelling of naphthalimide analogue as anticancer agents” (2013)

Experiments:
Assay type in all cases: functional
COLO 205 = assay: Growth inhibition of human COLO205 cells at 10 uM after 48 hrs by SRB assay; conditions: COLO 205, 48 h, read-out: GI
Method in brief: (§1)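 Cells grown in RPMI 1640 with 5% FBS and 2 mM L-glutamine, plated at 5000–40,000 cells/well by doubling time and preincubated 24 h (37 °C, 5% CO2); a time-zero plate is TCA-fixed. Single dose added, then 48 h incubation. Fixed with cold TCA, stained with 0.4% SRB, dye solubilized in 10 mM Tris base, absorbance at 515 nm; percent growth vs time-zero and untreated control.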

[1] = Growth inhibition of human HCC2998 cells at 10 uM after 48 hrs by SRB assay; conditions: HCC 2998, 48 h, read-out: GI; method in brief: as §1
NCI-H522 = assay: Growth inhibition of human NCI-H522 cells at 10 uM after 48 hrs by SRB assay; conditions: NCI-H522, 48 h, read-out: GI; method in brief: as §1
NCI-H226 = assay: Growth inhibition of human NCI-H226 cells at 10 uM after 48 hrs by SRB assay; conditions: NCI-H226, 48 h, read-out: GI; method in brief: as §1
NCI-H23 = assay: Growth inhibition of human NCI-H23 cells at 10 uM after 48 hrs by SRB assay; conditions: NCI-H23, 48 h, read-out: GI; method in brief: as §1
HOP-92 = assay: Growth inhibition of human HOP92 cells at 10 uM after 48 hrs by SRB assay; conditions: HOP-92, 48 h, read-out: GI; method in brief: as §1
HOP-62 = assay: Growth inhibition of human HOP62 cells at 10 uM after 48 hrs by SRB assay; conditions: HOP-62, 48 h, read-out: GI; method in brief: as §1
MOLT-4 = assay: Growth inhibition of human MOLT4 cells at 10 uM after 48 hrs by SRB assay; conditions: MOLT-4, 48 h, read-out: GI; method in brief: as §1
CCRF-CEM = assay: Growth inhibition of human CCRF-CEM cells at 10 uM after 48 hrs by SRB assay; conditions: read-out: GI; method in brief: as §1
K562 = assay: Growth inhibition of human K562 cells at 10 uM after 48 hrs by SRB assay; conditions: K562, 48 h, read-out: GI; method in brief: as §1
A549 = assay: Growth inhibition of human A549 cells at 10 uM after 48 hrs by SRB assay; conditions: A549, 48 h, read-out: GI; method in brief: as §1
Hs-578T = assay: Growth inhibition of human Hs578T cells at 10 uM after 48 hrs by SRB assay; conditions: read-out: GI; method in brief: as §1
MDA-MB-231 = assay: Growth inhibition of human MDA-MB-231 cells at 10 uM after 48 hrs by SRB assay; conditions: MDA-MB-231, 48 h, read-out: GI; method in brief: as §1
SN12C = assay: Growth inhibition of human SN12C cells at 10 uM after 48 hrs by SRB assay; conditions: read-out: GI
Method in brief: (§2)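 NCI 60-cell-line screen with a single 10 µM dose. Cells are grown in RPMI 1640 with 5% FBS and 2 mM L-glutamine, plated at 5000–40,000 cells/well according to doubling time, and preincubated 24 h at 37 °C, 5% CO2; time-zero plates are TCA-fixed at that point. Drug exposure is 48 h. Adherent cells are fixed with cold TCA, stained with 0.4% SRB in 1% acetic acid and read at 515 nm. Percent growth is calculated relative to time-zero and untreated controls and reported as GI%.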

ACHN = assay: Growth inhibition of human ACHN cells at 10 uM after 48 hrs by SRB assay; conditions: read-out: GI; method in brief: as §1
CAKI-1 = assay: Growth inhibition of human Caki1 cells at 10 uM after 48 hrs by SRB assay; conditions: CAKI-1, 48 h, read-out: GI; method in brief: as §1
786-0 = assay: Growth inhibition of human 786-0 cells at 10 uM after 48 hrs by SRB assay; conditions: 786-0, 48 h, read-out: GI; method in brief: as §1
SK-OV-3 = assay: Growth inhibition of human SKOV3 cells at 10 uM after 48 hrs by SRB assay; conditions: SK-OV-3, 48 h, read-out: GI; method in brief: as §2
OVCAR-5 = assay: Growth inhibition of human OVCAR5 cells at 10 uM after 48 hrs by SRB assay; conditions: OVCAR-5, 48 h, read-out: GI; method in brief: as §1
OVCAR-8 = assay: Growth inhibition of human OVCAR8 cells at 10 uM after 48 hrs by SRB assay; conditions: OVCAR-8, 48 h, read-out: GI; method in brief: as §1
OVCAR-3 = assay: Growth inhibition of human OVCAR3 cells at 10 uM after 48 hrs by SRB assay; conditions: OVCAR-3, 48 h, read-out: GI; method in brief: as §1
IGROV-1 = assay: Growth inhibition of human IGROV1 cells at 10 uM after 48 hrs by SRB assay; conditions: IGROV-1, 48 h, read-out: GI; method in brief: as §1
SK-MEL-5 = assay: Growth inhibition of human SK-MEL-5 cells at 10 uM after 48 hrs by SRB assay; conditions: SK-MEL-5, 48 h, read-out: GI; method in brief: as §1
UACC-257 = assay: Growth inhibition of human UACC257 cells at 10 uM after 48 hrs by SRB assay; conditions: UACC-257, 48 h, read-out: GI; method in brief: as §2
SK-MEL-2 = assay: Growth inhibition of human SK-MEL-2 cells at 10 uM after 48 hrs by SRB assay; conditions: SK-MEL-2, 48 h, read-out: GI; method in brief: as §1
M14 = assay: Growth inhibition of human M14 cells at 10 uM after 48 hrs by SRB assay; conditions: M14, 48 h, read-out: GI; method in brief: as §1
LOX IMVI = assay: Growth inhibition of human LOXIMVI cells at 10 uM after 48 hrs by SRB assay; conditions: read-out: GI; method in brief: as §1
Malme-3M = assay: Growth inhibition of human MALME-3M cells at 10 uM after 48 hrs by SRB assay; conditions: read-out: GI; method in brief: as §1
U-251 = assay: Growth inhibition of human U251 cells at 10 uM after 48 hrs by SRB assay; conditions: U-251, 48 h, read-out: GI; method in brief: as §2
SNB-75 = assay: Growth inhibition of human SNB75 cells at 10 uM after 48 hrs by SRB assay; conditions: SNB-75, 48 h, read-out: GI; method in brief: as §2
SF-295 = assay: Growth inhibition of human SF295 cells at 10 uM after 48 hrs by SRB assay; conditions: SF-295, 48 h, read-out: GI; method in brief: as §1
SF-539 = assay: Growth inhibition of human SF539 cells at 10 uM after 48 hrs by SRB assay; conditions: SF-539, 48 h, read-out: GI; method in brief: as §1
SW-620 = assay: Growth inhibition of human SW620 cells at 10 uM after 48 hrs by SRB assay; conditions: SW-620, 48 h, read-out: GI; method in brief: as §2
HT-29 = assay: Growth inhibition of human HT-29 cells at 10 uM after 48 hrs by SRB assay; conditions: HT-29, 48 h, read-out: GI; method in brief: as §1
KM12 = assay: Growth inhibition of human KM12 cells at 10 uM after 48 hrs by SRB assay; conditions: KM12, 48 h, read-out: GI; method in brief: as §1

Structure (SMILES) | inhibition of growth at 10 µM (COLO 205) | inhibition of growth at 10 µM [1] | inhibition of growth at 10 µM (NCI-H522) | inhibition of growth at 10 µM (NCI-H226) | inhibition of growth at 10 µM (NCI-H23) | inhibition of growth at 10 µM (HOP-92) | inhibition of growth at 10 µM (HOP-62) | inhibition of growth at 10 µM (MOLT-4) | inhibition of growth at 10 µM (CCRF-CEM) | inhibition of growth at 10 µM (K562) | inhibition of growth at 10 µM (A549) | inhibition of growth at 10 µM (Hs-578T) | inhibition of growth at 10 µM (MDA-MB-231) | inhibition of growth at 10 µM (SN12C) | inhibition of growth at 10 µM (ACHN) | inhibition of growth at 10 µM (CAKI-1) | inhibition of growth at 10 µM (786-0) | inhibition of growth at 10 µM (SK-OV-3) | inhibition of growth at 10 µM (OVCAR-5) | inhibition of growth at 10 µM (OVCAR-8) | other results
O=c1c2cccc3c(NCCO)ccc(c32)c2nc3ccccc3n12 | < 20% | < 20% | < 20% | < 20% | 22.2% | 40% | < 20% | < 20% | < 20% | < 20% | < 20% | < 20% | < 20% | < 20% | < 20% | < 20% | < 20% | < 20% | < 20% | < 20% | inhibition of growth at 10 µM (OVCAR-3): < 20%; inhibition of growth at 10 µM (IGROV-1): 63.5%; inhibition of growth at 10 µM (SK-MEL-5): 20.2%; inhibition of growth at 10 µM (UACC-257): < 20%; inhibition of growth at 10 µM (SK-MEL-2): < 20%; inhibition of growth at 10 µM (M14): < 20%; inhibition of growth at 10 µM (LOX IMVI): < 20%; inhibition of growth at 10 µM (Malme-3M): < 20%; inhibition of growth at 10 µM (U-251): < 20%; inhibition of growth at 10 µM (SNB-75): < 20%; inhibition of growth at 10 µM (SF-295): < 20%; inhibition of growth at 10 µM (SF-539): < 20%; inhibition of growth at 10 µM (SW-620): < 20%; inhibition of growth at 10 µM (HT-29): < 20%; inhibition of growth at 10 µM (KM12): < 20%
O=c1c2cccc3c(Nc4ccc(F)cc4)ccc(c32)c2nc3ccccc3n12 | < 20% | 23.9% | < 20% | < 20% | < 20% | 46.8% | < 20% | < 20% | < 20% | < 20% | < 20% | 26.4% | 29.1% | < 20% | < 20% | 20.1% | < 20% | < 20% | < 20% | < 20% | inhibition of growth at 10 µM (OVCAR-3): < 20%; inhibition of growth at 10 µM (SK-MEL-5): 29.6%; inhibition of growth at 10 µM (UACC-257): < 20%; inhibition of growth at 10 µM (SK-MEL-2): < 20%; inhibition of growth at 10 µM (M14): < 20%; inhibition of growth at 10 µM (LOX IMVI): < 20%; inhibition of growth at 10 µM (Malme-3M): < 20%; inhibition of growth at 10 µM (U-251): < 20%; inhibition of growth at 10 µM (SNB-75): 29.2%; inhibition of growth at 10 µM (SF-295): < 20%; inhibition of growth at 10 µM (SF-539): < 20%; inhibition of growth at 10 µM (SW-620): < 20%; inhibition of growth at 10 µM (HT-29): < 20%; inhibition of growth at 10 µM (KM12): 25.6%
